TRPC4 potent = TRPC4 (mouse) allosteric potentiation | HEK293 TRPC4beta/mu-opioid, DAMGO EC20, Fluo-4 Ca2+ flux; stronger effect = higher value | 310,000 tested, 0.42% active | B-score at 10 µM | Q9QUQ5;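 active = B-score of calcium response area above 5 SD of library B-scores, with initial fluorescence ratio within 5 SD of library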;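 also: B-score of integrated fluorescence ratio over time as area under calcium response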
TRPC4 act = opens the mouse TRPC4 cation channel | B-score at 10 µM | Q9QUQ5 | HEK293 TRPC4beta/mu-opioid, Fluo4 calcium fluorescence; stronger effect = higher value | 310,000 tested, 0.49% active | AID 2237;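 active = B-score above 5 SD of library B-scores, and initial fluorescence ratio not above library mean plus 5 SD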;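 also: positive B-score marks a calcium rise read as TRPC4 activation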
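Incubation: 45 min room-temperature Fluo4 loading, 110 s read / System: HEK293 cells stably co-expressing mouse TRPC4beta and mu-opioid receptor / Signal: Fluo4 fluorescence, kinetic / Control set: buffer (low) and maximal DAMGO (high) / Measure: integrated baseline-normalised fluorescence ratio, converted to per-well B score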
TRPC6 act = mouse TRPC6 channel activation. HEK293-TRPC6 membrane potential dye fluorescence; stronger effect = higher value. B-score at 10 µM. 310,000 tested, 0.13% active. AID 2550;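 active = B-score of the integrated fluorescence ratio above library mean plus 3 SD, and starting fluorescence ratio within library mean plus 5 SD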;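 also: higher score means more depolarization so channel activation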
Target sequence (Q61143 whole entry, looked up): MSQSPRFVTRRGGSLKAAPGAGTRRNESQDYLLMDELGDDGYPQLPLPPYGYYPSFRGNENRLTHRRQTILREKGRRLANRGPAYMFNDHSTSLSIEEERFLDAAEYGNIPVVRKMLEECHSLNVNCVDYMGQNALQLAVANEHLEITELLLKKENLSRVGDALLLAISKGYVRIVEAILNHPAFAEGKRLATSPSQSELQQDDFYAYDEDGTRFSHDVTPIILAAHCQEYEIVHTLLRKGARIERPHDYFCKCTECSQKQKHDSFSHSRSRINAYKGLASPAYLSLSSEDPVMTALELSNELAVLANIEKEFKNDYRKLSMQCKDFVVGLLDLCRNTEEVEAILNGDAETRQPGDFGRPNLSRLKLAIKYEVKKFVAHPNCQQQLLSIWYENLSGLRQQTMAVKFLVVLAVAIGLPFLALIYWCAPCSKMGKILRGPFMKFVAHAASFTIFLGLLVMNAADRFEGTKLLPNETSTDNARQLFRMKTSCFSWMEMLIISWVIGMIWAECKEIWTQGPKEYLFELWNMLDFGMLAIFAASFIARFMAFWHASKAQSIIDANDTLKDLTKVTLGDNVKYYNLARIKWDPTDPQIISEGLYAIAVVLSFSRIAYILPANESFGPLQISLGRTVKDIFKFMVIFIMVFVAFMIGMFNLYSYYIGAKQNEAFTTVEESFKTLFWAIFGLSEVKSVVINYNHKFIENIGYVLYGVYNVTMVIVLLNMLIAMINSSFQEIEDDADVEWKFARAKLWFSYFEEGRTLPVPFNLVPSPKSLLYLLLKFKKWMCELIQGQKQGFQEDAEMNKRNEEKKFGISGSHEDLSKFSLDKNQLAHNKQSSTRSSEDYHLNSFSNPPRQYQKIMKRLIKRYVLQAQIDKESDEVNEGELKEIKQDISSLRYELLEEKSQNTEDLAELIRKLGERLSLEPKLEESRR
TRPC4 block = blocks the mouse TRPC4 cation channel | Q9QUQ5 | 300,000 tested, 0.39% active | HEK293 TRPC4beta/mu-opioid, DAMGO-evoked Fluo4 calcium flux; stronger effect = lower value | B-score at 10 µM;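 active = B-score over 3 SD under the library average, no early fluorescence shift, positive overall ratio signal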
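Signal: kinetic Fluo4 fluorescence imaging of calcium influx. Material: stable TRPC4beta/mu-opioid receptor HEK293 cells. Probe or stimulus: DAMGO in two steps, submaximal then maximal.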
TRPC6 inhibitor = inhibitors of mouse TRPC6 channel; Q61143; HEK293-TRPC6, membrane potential dye, ACh-evoked depolarization; stronger effect = lower value; B-score at 10 µM; 310,000 tested, 1.1% active; AID 2553;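 active = B-score under library mean minus 3 SD, initial fluorescence not abnormally high, positive integrated signal ratio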;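 also: B-score derived from integrated fluorescence ratio over the kinetic read; more negative B-score means stronger inhibition of depolarization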
TRPC4 sel inh 2 = second selectivity test of TRPC6 inhibitors: effect on mouse TRPC4. shares compounds with TRPC6 inhibitor. HEK293 TRPC4/MOR, membrane potential dye fluorescence; channel activated by saturating DAMGO dose. inhibition, % at 10 µM. 920 tested, 42% active. AID 2776;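 active = compounds whose fluorescence signal differed from control wells by over 3 SD, either direction, in both duplicate plates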
TRPC4 spec = mouse TRPC4 off-target activity of TRPC6 inhibitors; 920 tested, 61% active; shares compounds with TRPC6 inhibitor; activity change, negative = inhibition, % at 10 µM; HEK293 TRPC4/mu-opioid, membrane potential fluorescence; AID 2777;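 active = rise or fall in signal beyond 3 SD of buffer-only wells in both replicate plates, either sign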;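 also: integrated kinetic ratio of fluorescence range over baseline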
HEK293 MPD ctr 2-1 = second counter-screen for TRPC6 inhibitors: parental HEK293 cells | 920 tested, 31% active | signal change vs control, % at 10 µM | AID 2779 | parental HEK293 membrane potential dye fluorescence; maximal acetylcholine challenge after compound addition | shares compounds with TRPC6 inhibitor;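 active = membrane potential signal moving either way by over 3 SD of the maximum-effect control, in both duplicate plates, meaning non-specific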
HEK293 MPD ctr-1 = checks TRPC6 inhibitor effects in parental HEK293 cells. shares compounds with TRPC6 inhibitor. parental HEK293 membrane potential dye fluorescence. membrane potential signal change, % at 10 µM. 920 tested, 60% active. AID 2780;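 active = membrane potential signal shifting up or down by more than 3 SD of buffer-only wells, on both duplicate plates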
HEK293 MPD ctr-2 = parental HEK293 nonspecific activity of TRPC6 modulators. membrane potential signal change, % at 10 µM. shares compounds with TRPC6 inhibitor. membrane potential dye fluorescence. 2,400 tested, 51% active;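 active = membrane potential signal moves up or down beyond 5 SD from buffer-only wells, on both duplicate plates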
HEK293 MPD ctr 2-2 = second check of TRPC6 modulator effects in parental HEK293 cells. shares compounds with TRPC6 inhibitor. membrane potential dye fluorescence; after compound, maximal acetylcholine stimulation. inhibition, % at 10 µM. 2,400 tested, 14% active. AID 488926;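 active = membrane potential signal drops by more than 5 SD from the mean control signal, in both duplicate plates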;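 also: plate controls were acetylcholine ECmax control wells for no effect and buffer only wells for full effect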
TRPC4 ctr mod = selectivity of TRPC6 modulators against mouse TRPC4 | shares compounds with TRPC6 inhibitor | HEK293 TRPC4/mu-opioid, membrane potential fluorescence | percent change from control (negative = decrease, positive = increase), % at 10 µM | 2,400 tested, 69% active;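 active = membrane potential signal moved up or down beyond 5 SD of buffer control wells, in both duplicate plates, actives on both sides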;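 also: plate controls were assay buffer wells for no effect and DAMGO maximal-effect wells for full effect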
TRPC4 ctr inh 2 = second selectivity test of TRPC6 modulators against mouse TRPC4; shares compounds with TRPC6 inhibitor; HEK293 TRPC4/mu-opioid, membrane potential dye fluorescence; stimulated with maximal-effect DAMGO; inhibition, % at 10 µM; 2,400 tested, 55% active;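 active = drop in membrane potential signal beyond 5 SD of the control wells in both duplicate plates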;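 also: TRPC4 counter screen for TRPC6 hits run under conditions tuned for TRPC6 not TRPC4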
TRPC6 inh conf = confirmation of mouse TRPC6 inhibitors; shares compounds with TRPC6 inhibitor; 3,300 tested, 43% active; inhibition, % at 10 µM; HEK293-TRPC6, membrane potential dye, ACh-evoked depolarization;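 active = fluorescence ratio falls more than 5 SD below the full-stimulation control mean, in both duplicate runs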;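 also: integrated fluorescence ratio of peak minus minimum over baseline after agonist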
TRPC6 act conf = mouse TRPC6 activator confirmation | shares compounds with TRPC6 inhibitor | HEK293-TRPC6 membrane potential dye fluorescence, FDSS | activation, % at 10 µM | 2,800 tested, 11% active | AID 488961;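 active = ratio signal rise beyond 5 SD above unstimulated control wells' mean, seen in both duplicate runs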;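 also: plate controls were buffer EC0 wells for no effect and acetylcholine ECmax response for full effect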
Starred values were filed as active, the others as inactive; i = inactive; / = not tested or not shown. The list is not random: actives were taken first. Their share in the collection is about 2.3%.

SMILES	TRPC4 potent	TRPC4 act	TRPC6 act	TRPC4 block	TRPC6 inhibitor	HEK293 MPD ctr-2	HEK293 MPD ctr 2-2	TRPC4 ctr mod	TRPC4 ctr inh 2	TRPC6 inh conf	TRPC6 act conf	others
COC(=O)Nc1cc(C)nc2ccccc12	i	i	i	i	i	/	/	/	/	/	/
CCCN(C1CCS(=O)(=O)C1)S(=O)(=O)c1ccc(F)cc1 (stereo unspecified)	i	i	i	i	i	/	/	/	/	/	/
COC(=O)c1[nH]c2ccc(C)cc2c1NC(=O)C(C)N1CCN(C2CCCCC2)CC1 (stereo unspecified)	i	i	i	i	i	/	/	/	/	/	/
COc1ccc(N2CCN(C(=O)Cn3cnc4c(cnn4-c4ccccc4)c3=O)CC2)cc1	i	i	i	i	i	/	/	/	/	/	/
Cc1nnc(C)c2c(C)n(C(C)c3ccccc3)c(C)c12 (stereo unspecified)	i	i	i	i	i	/	/	/	/	/	/
Cc1ccc(C)c(CS(=O)(=O)c2cn(CC(=O)N3CCC(C)CC3)c3ccccc23)c1	i	i	i	i	i	/	/	/	/	/	/
CN(C)C(=O)CSc1n[nH]c(=O)n1CCc1ccccc1	i	i	i	i	i	/	/	/	/	/	/
COCCCNc1ccnc2c(Cl)cccc12	i	i	i	i	-8.98*	-287.0%*	i	-44.0%*	48.5%*	i	i
COc1ccc(S(=O)(=O)N2CCC(C(=O)Nc3ccc(S(=O)(=O)N4CCCC4)cc3)CC2)cc1OC	i	i	i	i	-5.42*	i	i	i	i	i	i
Cc1ccc2c(CN3CCN(S(=O)(=O)c4ccc5c(c4)OCCO5)CC3)cc(=O)oc2c1C	i	i	i	i	-5.61*	i	i	i	i	i	i
CN(/N=C/c1ccc(O)cc1O)c1nc(-c2ccccc2)cc(-c2ccccc2)n1	i	i	i	i	i	/	/	/	/	/	/
CCOc1ccc2c(C)nc(NC3=NC(C)(C)C=C(C)N3)nc2c1	i	i	i	-9*	-5.13*	i	i	i	i	i	i
COc1ccccc1C(=O)NC1CCN(C(=O)Nc2ccc(F)cc2)CC1	i	i	i	i	i	/	/	/	/	/	/
c1ccc(-n2cc(CN3CCCC(CN4CCCC4)C3)c(-c3ccc4c(c3)OCO4)n2)cc1 (stereo unspecified)	i	i	i	i	-5.81*	i	i	i	73.0%*	i	i
Cc1ccc(NC(=O)CNC(=O)c2cccc(C)c2)nc1	i	i	i	i	i	/	/	/	/	/	/
CC1CCN(C(=O)c2cccc(S(=O)(=O)N3CCCCC3)c2)CC1	i	i	13.4*	i	-8.29*	107.5%*	i	20.5%*	i	73.0%*	106.0%*
COC(=O)c1[nH]c2ccc(Br)cc2c1NC(=O)CN1CCN(C2CCCCC2)CC1	i	i	i	i	-16.8*	/	/	/	/	94.1%*	i	TRPC4 sel inh 2=29.5%*;TRPC4 spec=-24.1%*;HEK293 MPD ctr 2-1=20.0%*;HEK293 MPD ctr-1=-268.5%*
Cc1cc(C)n(-c2nnc(C)n2/N=C/c2ccccc2OCc2ccccc2Cl)n1	i	i	13.1*	i	i	473.5%*	i	85.0%*	i	i	116.5%*
COCCNC(=S)N(CCc1c(C)[nH]c2ccc(F)cc12)Cc1cccnc1	i	i	i	i	i	/	/	/	/	/	/
CC(=O)N1c2ccc(S(=O)(=O)NCC3CCC(C(=O)NCc4ccco4)CC3)cc2CC1C (stereo unspecified)	i	i	i	i	i	/	/	/	/	/	/
N#CCC(=O)Nc1ccc(C(F)(F)F)cc1N1CCOCC1	i	i	i	i	i	/	/	/	/	/	/
NC(=S)Nc1ccc(Cl)cc1Cl	i	i	i	i	i	/	/	/	/	/	/
Cn1c(-c2cccc(Br)c2)n[nH]c1=O	i	i	i	i	i	/	/	/	/	/	/
CCn1cc(/C=C(\NC(=O)c2ccccc2Cl)C(=O)NCCN2CCOCC2)c2ccccc21	i	i	i	i	i	/	/	/	/	/	/
O=C(COc1ccc([N+](=O)[O-])cc1)Nc1ccncc1	i	i	i	i	-5.21*	-134.0%*	i	-28.5%*	32.5%*	37.0%*	i
SMILES	TRPC4 potent	TRPC4 act	TRPC6 act	TRPC4 block	TRPC6 inhibitor	HEK293 MPD ctr-2	HEK293 MPD ctr 2-2	TRPC4 ctr mod	TRPC4 ctr inh 2	TRPC6 inh conf	TRPC6 act conf	others
COc1ccc(-c2csc(N(CCCN(C)C)C(=O)c3ccc(C(C)(C)C)cc3)n2)cc1	i	i	i	i	i	/	/	/	/	/	/
C=CCn1c(SCCOC)nc2c1c(=O)[nH]c(=O)n2C	i	i	i	i	i	/	/	/	/	/	/
CCN(CC)CCCN(C(=O)c1ccc(OC)cc1)c1nc(-c2ccc(OC)cc2)cs1	i	i	i	i	-9.11*	/	/	/	/	77.3%*	i	TRPC4 sel inh 2=23.5%*;TRPC4 spec=-17.6%*;HEK293 MPD ctr 2-1=i;HEK293 MPD ctr-1=i
Cc1cc(C)c2nc(C)cc(Nc3ccc(C(=O)N4CCOCC4)cc3)c2c1	i	i	i	i	-6.92*	/	/	/	/	70.3%*	i	TRPC4 sel inh 2=i;TRPC4 spec=-16.4%*;HEK293 MPD ctr 2-1=i;HEK293 MPD ctr-1=-271.5%*
Cn1[nH]c(C(F)(F)F)cc1=O	i	i	i	i	i	/	/	/	/	/	/
CN(C)CCNc1nc(-c2ccccc2)nnc1C(F)(F)F	i	i	i	i	i	/	/	/	/	/	/
Cc1cccc2c1Sc1ccc(Cl)cc1CC2N1CCNCC1 (stereo unspecified)	i	i	i	i	-5.12*	i	i	i	61.0%*	43.0%*	i
